Source: ChEMBL document CHEMBL1136577, “Synthesis of 6-formyl-pyridine-2-carboxylate derivatives and their telomerase inhibitory activities” (Bioorg Med Chem Lett, 2003)

Experiments:
[1] = biological target: Telomerase reverse transcriptase (Homo sapiens, UniProt O14746); test: In vitro inhibitory activity of compound against telomerase
How it was run: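 Telomerase activity was measured by TRAP assay. Extension products were resolved on 10% nondenaturing polyacrylamide gel, stained with SYBR Green, and band intensity quantified by image analysis. IC50 was derived from the reduction in product signal.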

HEC-1B cell line = test: In vitro antiproliferative activity of compound against HEC-1-B (human endometrical caner ) cell line was determined by SRB assay; format: functional, cell-based
How it was run: (§1)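 Cells grown for 3 days with compound, then growth read by sulforhodamine B (SRB) staining. IC50 taken as the dose giving 50% growth inhibition of the cultured cells.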

CAKI-2 = test: In vitro antiproliferative activity of compound against Caki-2 (human renal caner ) cell line was determined by SRB assay; format: functional, cell-based; how it was run: as §1
A549 = test: In vitro antiproliferative activity of compound against […] (human lung caner ) cell line was determined by SRB assay; format: functional, cell-based; how it was run: as §1
HL-60 = test: In vitro antiproliferative activity of compound against HL-60 (human assay; format: functional, cell-based; how it was run: as §1
HT-29 = test: In vitro antiproliferative activity of compound against HT-29 (human colon caner ) cell line aws determined by SRB assay; format: functional, cell-based
How it was run: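 Human tumour cell lines exposed to compound for 3 days, with growth measured by sulforhodamine B (SRB) staining. IC50 is the concentration that inhibits growth of 50% of the cultured cells.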

Telomerase reverse transcriptase, sequence (O14746 whole entry): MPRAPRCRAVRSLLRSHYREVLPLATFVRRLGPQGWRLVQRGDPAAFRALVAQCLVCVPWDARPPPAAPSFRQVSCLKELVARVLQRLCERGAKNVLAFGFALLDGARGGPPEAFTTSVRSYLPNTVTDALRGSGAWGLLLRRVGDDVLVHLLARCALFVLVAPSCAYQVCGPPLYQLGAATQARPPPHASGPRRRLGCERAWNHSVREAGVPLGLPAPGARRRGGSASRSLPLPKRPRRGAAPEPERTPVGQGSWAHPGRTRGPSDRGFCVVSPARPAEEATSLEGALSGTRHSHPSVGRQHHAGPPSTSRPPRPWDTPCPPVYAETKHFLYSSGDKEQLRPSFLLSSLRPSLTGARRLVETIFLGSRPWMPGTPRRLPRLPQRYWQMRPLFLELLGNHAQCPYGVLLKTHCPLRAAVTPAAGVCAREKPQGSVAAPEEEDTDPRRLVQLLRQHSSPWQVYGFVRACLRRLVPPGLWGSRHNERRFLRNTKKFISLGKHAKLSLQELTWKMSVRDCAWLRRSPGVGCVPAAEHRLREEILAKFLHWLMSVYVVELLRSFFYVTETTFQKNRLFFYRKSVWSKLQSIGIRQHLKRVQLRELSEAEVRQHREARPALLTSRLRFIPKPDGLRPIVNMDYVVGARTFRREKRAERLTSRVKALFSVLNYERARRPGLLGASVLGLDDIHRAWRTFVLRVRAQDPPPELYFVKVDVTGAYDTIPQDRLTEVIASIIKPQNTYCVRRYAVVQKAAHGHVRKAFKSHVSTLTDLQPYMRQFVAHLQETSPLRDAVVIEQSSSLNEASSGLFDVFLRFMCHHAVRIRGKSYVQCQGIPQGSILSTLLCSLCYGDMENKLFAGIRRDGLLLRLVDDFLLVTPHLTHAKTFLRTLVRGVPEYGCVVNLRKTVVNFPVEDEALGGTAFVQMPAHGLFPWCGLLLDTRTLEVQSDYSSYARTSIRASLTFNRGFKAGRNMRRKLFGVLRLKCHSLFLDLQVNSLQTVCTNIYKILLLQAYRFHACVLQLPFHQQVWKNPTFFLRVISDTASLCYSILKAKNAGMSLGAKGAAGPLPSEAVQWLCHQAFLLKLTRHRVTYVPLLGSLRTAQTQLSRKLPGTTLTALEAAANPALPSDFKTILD

Row | Compound | IC50 [1] [µM] | also measured
1 | Cc1ccc(SC(=O)c2cccc(C=O)n2)cc1 | > 100 | –
2 | COc1cccc(SC(=O)c2cccc(C=O)n2)c1 | 76 | –
3 | Cc1ccccc1SC(=O)c1cccc(C=O)n1 | > 100 | –
4 | O=Cc1cccc(C(=O)Nc2ccc(Cl)c(Cl)c2)n1 | > 100 | –
5 | COc1ccc(SC(=O)c2cccc(C=O)n2)cc1 | 91 | –
6 | N#Cc1ccc(C=O)nc1SCc1c(Cl)cccc1Cl | 77 | IC50 (HEC-1B cell line): 175 µM; IC50 (CAKI-2): > 300 µM; IC50 (A549): > 300 µM; IC50 (HL-60): 26.7 µM
7 | CC[C@@]1(O)C(=O)OCc2c1cc1n(c2=O)Cc2cc3ccccc3nc2-1 [CAMPTOTHECIN] | – | IC50 (HEC-1B cell line): 8.64 µM; IC50 (CAKI-2): 3.96 µM; IC50 (HT-29): 1.4 µM; IC50 (A549): 2.53 µM; IC50 (HL-60): 0.066 µM
8 | O=Cc1cccc(C(=O)Sc2ccccc2Cl)n1 | 84 | –
9 | O=Cc1cccc(C(=O)Sc2c(Cl)cccc2Cl)n1 | 79 | –
10 | CC(=O)Nc1ccc(SC(=O)c2cccc(C=O)n2)cc1 | > 100 | –
11 | O=Cc1cccc(C(=O)Oc2ccc(Cl)c(Cl)c2)n1 | > 100 | –
12 | O=Cc1cccc(C(=O)Sc2cccc(Cl)c2)n1 | 79 | –
13 | COc1ccccc1SC(=O)c1cccc(C=O)n1 | > 100 | –

Now from value to compound, other results behind:

Row | IC50 [1] [µM] | Compound | also measured
14 | 76 | Cc1cccc(SC(=O)c2cccc(C=O)n2)c1 | –
15 | 50 | O=Cc1cccc(C(=O)Sc2c(Cl)cc(Cl)cc2Cl)n1 | –
16 | 64 | O=Cc1cccc(C(=O)Sc2ccc(F)cc2)n1 | –
17 | 75 | O=Cc1cccc(C(=O)Sc2ccc([N+](=O)[O-])cc2)n1 | –
18 | 33 | O=Cc1cccc(C(=O)Sc2ccc(Cl)cc2)n1 | –
19 | 56 | O=Cc1cccc(C(=O)Sc2ccc(Br)cc2)n1 | –
20 | 69 | O=Cc1cccc(C(=O)Sc2ccc(F)c(F)c2)n1 | –
21 | 68 | O=Cc1cccc(C(=O)Sc2cc(Cl)ccc2Cl)n1 | –
22 | 64 | O=Cc1cccc(C(=O)Sc2cc(Cl)cc(Cl)c2)n1 | –
23 | 24 | O=Cc1cccc(C(=O)Sc2ccc(Cl)c(Cl)c2)n1 | IC50 (HEC-1B cell line): 56.4 µM; IC50 (CAKI-2): > 300 µM; IC50 (A549): 56.9 µM; IC50 (HL-60): 13 µM
